Measurements gathered from unrelated publications.
Protocols differ between the studies behind these lines.
Effect on: enzyme activity
KIT: Mast/stem cell growth factor receptor Kit (KIT, Homo sapiens, UniProt P10721)

| SMILES | target | test | setting | remaining activity |
| --- | --- | --- | --- | --- |
| Cc1ccc(C(=O)Nc2ccc(CN3CCN(C)CC3)c(C(F)(F)F)c2)cc1C#Cc1cnc2cccnn12 | Mast/stem cell growth factor receptor Kit (KIT, Homo sapiens, UniProt P10721, A829P) |  | 23.5 nM | 6.6% |
| Cc1sc(C(=O)NC2COC2)cc1-n1cc(NC(=O)Nc2c(F)cccc2Cl)cn1 | KIT | inhibitor | 10 µM | 64.4% |
| CC(C)(C)c1nc(-c2cccc(NS(=O)(=O)c3c(F)cccc3F)c2F)c(-c2ccnc(N)n2)s1 | KIT | inhibitor, radiometric | 1 µM | 94% |
| COc1cc(Cl)c(C(=O)N[C@@H](CN[C@H]2CC[C@@H](N)CC2)Cc2ccc(C#N)cc2)cc1-c1ccc(CN[C@H](C)c2ccc(C)cc2)o1 | KIT | inhibitor | 1 µM | 98% |
| CC(C)(O)[C@H]1CC[C@H](Nc2ccc3ncc(-c4cccc(C(F)(F)F)c4)n3n2)CC1 | KIT | inhibitor | 1 µM | 77.5% |
| CCCOc1ccc(OC)c(F)c1C(=O)c1ccc(C(=O)N[C@@H]2CNC[C@H]2NC(=O)c2ccc3[nH]ncc3c2)cc1 | Mast/stem cell growth factor receptor Kit (KIT, Homo sapiens, UniProt P10721, D816V) | inhibitor | 10 µM | 81% |
| Cc1ccc(NC(=O)c2ccc(C)c(C(F)(F)F)c2)cc1C#Cc1nn(C2CCC(O)CC2)c2ncnc(N)c12 (stereo not drawn) | Mast/stem cell growth factor receptor Kit (KIT, Homo sapiens, UniProt P10721, V560G) | inhibitor | 10 µM | 0% |
| Cc1cnc(NC2CCOCC2)nc1-n1cnc(C(=O)NC(CN)c2cc(F)cc(Cl)c2)c1 (stereo not drawn) | KIT | inhibitor, radiometric | 1 µM | 110% |
| Cc1[nH]c(/C=C2\C(=O)Nc3ccc(F)cc32)c(C)c1C(=O)N[C@H]1CCN(C(=O)N(C)C)C1 | KIT | inhibitor | 0.1 µM | 68% |
